According to ChEMBL document CHEMBL1921799, “Computationally-guided optimization of a docking hit to yield catechol diethers as potent anti-HIV agents” (J Med Chem, 2011):
pEC50: −log10 of the molar value.

Tests used:
[1] = test system: Human immunodeficiency virus 1; experiment: Antiviral activity against Human immunodeficiency virus 1 3B infected in human MT2 cells assessed as protection against viral infection by MTT assay; type: functional, organism-based
How it was run: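 HIV-1 (IIIB or variant strains) infected into MT-2 human T-cells. The MTT colorimetric read-out measured cell viability. […] Antiviral curves used triplicate samples at each concentration, and a cytotoxicity (CC50) curve on MT-2 growth was run at the same time.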

MT2 [2] = experiment: Cytotoxicity against human MT2 cells infected with HIV1 3B by MTT assay; type: cell-based
[3] = test system: Human immunodeficiency virus 1; experiment: Antiviral activity against Human immunodeficiency virus 1 NL4.3 reverse transcriptase Y181C mutant infected in human MT2 cells assessed as inhibition of viral infection; type: functional, organism-based; conditions: Human immunodeficiency virus 1, NL4.3, MT2
How it was run: (§1)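 HIV-1 (IIIB or variant strains) infected into MT-2 human T-cells. The MTT colorimetric read-out measured cell viability. Antiviral curves used triplicate samples at each concentration, and a cytotoxicity (CC50) curve on MT-2 growth was run at the same time.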

[4] = test system: Human immunodeficiency virus 1; experiment: Antiviral activity against Human immunodeficiency virus 1 NL4.3 infected in human MT2 cells assessed as inhibition of viral infection; type: functional, organism-based; conditions: Human immunodeficiency virus 1, NL4.3, MT2; how it was run: as §1
[5] = test system: Human immunodeficiency virus 1; experiment: Ratio of EC50 for Human immunodeficiency virus 1 NL4.3 reverse transcriptase K103N and Y181C double mutant to EC50 for Human immunodeficiency virus 1 NL4.3 expressing wild type reverse transcriptase; type: functional
MT2 [6] = experiment: (§2) Cytotoxicity against human MT2 cells infected with HIV1 NL4.3 by MTT assay; type: cell-based; conditions: mt2
[7] = test system: Human immunodeficiency virus 1; experiment: Ratio of EC50 for Human immunodeficiency virus 1 NL4.3 reverse transcriptase Y181C mutant to EC50 for Human immunodeficiency virus 1 NL4.3 expressing wild type reverse transcriptase; type: functional
[8] = test system: Human immunodeficiency virus 1; experiment: Antiviral activity against Human immunodeficiency virus 1 NL4.3 reverse transcriptase K103N and Y181C double mutant infected in human MT2 cells assessed as inhibition of viral infection; type: functional, organism-based; conditions: Human immunodeficiency virus 1, NL4.3, MT2; how it was run: as §1
[9] = as §2; type: cell-based; conditions: MT2 cells infected with HIV1 NL4.3
[10] = test system: Human immunodeficiency virus 1; experiment: Antiviral activity against Human immunodeficiency virus 1 NL4.3 reverse transcriptase Y181C mutant infected in human MT4 cells assessed as inhibition of viral infection; type: functional, organism-based; conditions: Human immunodeficiency virus 1, NL4.3, MT4
[11] = test system: Human immunodeficiency virus 1; experiment: Antiviral activity against Human immunodeficiency virus 1 NL4.3 reverse transcriptase K103N and Y181C double mutant infected in human MT4 cells assessed as inhibition of viral infection; type: functional, organism-based; conditions: Human immunodeficiency virus 1, NL4.3, MT4
[12] = test system: Human immunodeficiency virus 1; experiment: Antiviral activity against Human immunodeficiency virus 1 NL4.3 infected in human MT4 cells assessed as inhibition of viral infection; type: functional, organism-based; conditions: Human immunodeficiency virus 1, NL4.3, MT4
[13] = Cytotoxicity against human MT4 cells infected with HIV1 NL4.3 by MTT assay; type: cell-based

Row | Structure (SMILES) | pEC50 [1] | CC50 (MT2 [2]) [nM] | pEC50 [3] | pEC50 [4] | CC50 (MT2 [6]) [nM] | pEC50 [8] | further results
1 | O=c1ccn(CCOc2ccc(Cl)cc2Cc2cc(Cl)cc(Cl)c2)c(=O)[nH]1 | 5.89 | 10000 |  |  |  |  | 
2 | N#Cc1ccc(Oc2ccccc2Cl)c(OCCn2ccc(=O)[nH]c2=O)c1 | 6.57 | > 100000 |  |  |  |  | 
3 | N#Cc1cc(Cl)cc(Oc2ccc(Cl)cc2OCCn2cc(Cl)c(=O)[nH]c2=O)c1 | 7.77 | 31000 | 6.62 | 7.77 | 21000 | 6.24 | Ratio EC50 [5]: 34; Ratio EC50 [7]: 14
4 | N#Cc1ccc(Oc2cc(Cl)ccc2Cl)c(OCCn2ccc(=O)[nH]c2=O)c1 | 7.37 | 71000 | 6.04 | 7.37 | 59000 | 5.55 | 
5 | N#Cc1cc(Cl)cc(Oc2ccc(C#N)cc2OCCn2cc(Cl)c(=O)[nH]c2=O)c1 | 5.28 | 94000 |  |  |  |  | 
6 | N#Cc1cc(F)c(Oc2ccccc2Cl)c(OCCn2ccc(=O)[nH]c2=O)c1 | 6.80 | > 100000 |  |  |  |  | 
7 | O=c1ccn(CCOc2cc(Cl)cc(Cl)c2Oc2ccccc2Cl)c(=O)[nH]1 | 6.08 | 13000 |  |  |  |  | 
8 | Cc1cc(C)cc(Oc2c(CSCc3ccco3)c(C)[nH]c(=O)c2I)c1 |  |  |  | 9.00 |  |  | 
9 | N#Cc1cc(Cl)cc(Oc2ccc(Cl)cc2OCCn2ccc(=O)[nH]c2=O)c1 | 7.85 |  | 6.28 | 7.85 |  | 5.77 | CC50 [9]: > 100000 nM
10 | N#Cc1cc(Cl)cc(Oc2ccc(Cl)cc2OCCn2cc(F)c(=O)[nH]c2=O)c1 | 7.89 | 17000 | 6.21 | 7.89 | 13000 | 5.77 | 
11 | N#Cc1cc(Cl)cc(Oc2cc(Cl)ccc2OCCn2ccc(=O)[nH]c2=O)c1 | 7.05 | 33000 | 5.17 | 7.05 | 32000 | 5.92 | 
12 | O=c1ccn(CCOc2cc(Cl)ccc2Cc2ccccc2Cl)c(=O)[nH]1 | 6.39 | 12000 |  |  |  |  | 
13 | O=c1ccn(CCOc2ccc(Cl)cc2Cc2cc(Cl)ccc2Cl)c(=O)[nH]1 | 6.42 | 15000 |  |  |  |  | 
14 | O=c1[nH]c(=O)n(CCOc2ccc(Cl)cc2Cc2ccccc2)cc1F | 5.60 | 27000 |  |  |  |  | 
15 | CNc1ccc(Oc2cc(Cl)cc(/C=C/C#N)c2)c(OCCn2ccc(=O)[nH]c2=O)c1 | 7.70 | 30000 | 5.55 | 7.70 | 30000 |  | 
16 | N#C/C=C/c1cc(F)cc(Oc2ccc(F)cc2OCCn2ccc(=O)[nH]c2=O)c1 | 9.49 | 45000 | 7.80 | 9.49 | 45000 | 7.07 | 
17 | N#Cc1ccc(Oc2cc(Cl)cc(Cl)c2)c(OCCn2ccc(=O)[nH]c2=O)c1 | 7.70 | > 100000 | 6.10 | 7.70 | > 61000 | < 4.37 | 
18 | Cc1cc(C#N)cc(C)c1Oc1nc(Nc2ccc(C#N)cc2)nc(N)c1Br [ETRAVIRINE] |  |  |  |  |  |  | pEC50 [10]: 8.15; pEC50 [11]: 8.40
19 | O=c1ccn(CCOc2ccc(Cl)cc2Cc2ccccc2Cl)c(=O)[nH]1 | 6.21 | 28000 |  |  |  |  | 
20 | O=C1Nc2ccc(Cl)cc2[C@@](C#CC2CC2)(C(F)(F)F)O1 [EFAVIRENZ] |  |  |  |  |  |  | pEC50 [12]: 8.85; pEC50 [10]: 8.70; pEC50 [11]: 7.43

Row | Structure (SMILES) | pEC50 [1] | CC50 (MT2 [2]) [nM] | pEC50 [3] | pEC50 [4] | CC50 (MT2 [6]) [nM] | pEC50 [8] | further results
21 | Cc1ccnc2c1NC(=O)c1cccnc1N2C1CC1 [NEVIRAPINE] |  |  | < 4.00 |  |  | < 4.00 | pEC50 [12]: 7.09; pEC50 [10]: < 5.00; CC50 [9]: > 100000 nM; pEC50 [11]: < 5.00
22 | N#Cc1cc(Cl)cc(Oc2ccc(C#N)cc2OCCn2ccc(=O)[nH]c2=O)c1 | 5.22 | > 100000 |  |  |  |  | 
23 | Cc1cn(CCOc2ccc(Cl)cc2Cc2ccccc2)c(=O)[nH]c1=O | 5.62 | 22000 |  |  |  |  | 
24 | O=c1ccn(CCOc2ccc(Cl)cc2Cc2cccc(Cl)c2)c(=O)[nH]1 | 5.82 | 11000 |  |  |  |  | 
25 | Cc1cc(/C=C/C#N)cc(C)c1Nc1ccnc(Nc2ccc(C#N)cc2)n1 [RILPIVIRINE] |  |  |  |  | > 1000 |  | pEC50 [12]: 9.40; CC50 [13]: 8000 nM; pEC50 [11]: 9.00
26 | Cc1ccc(OCCn2ccc(=O)[nH]c2=O)c(Cc2ccccc2)c1 | 5.32 | 72000 |  |  |  |  | 
27 | N#C/C=C/c1cc(Cl)cc(Oc2ccc(Cl)cc2OCCn2ccc(=O)[nH]c2=O)c1 | 10.26 | 10000 | 7.31 | 10.26 | 10000 | 6.66 | 
28 | N#C/C=C/c1cccc(Oc2ccc(C#N)cc2OCCn2ccc(=O)[nH]c2=O)c1 | 7.82 | > 100000 | 6.01 | 7.82 | > 90000 | 5.10 | 
29 | O=c1ccn(CCOc2ccc(Cl)cc2Cc2ccccc2)c(=O)[nH]1 | 5.92 | 23000 |  |  |  |  | 
30 | N#Cc1ccc(Oc2cccc(OCCCO)c2)c(OCCn2ccc(=O)[nH]c2=O)c1 | 5.74 | > 100000 |  |  |  |  | 
31 | O=c1[nH]c(=O)n(CCOc2ccc(Cl)cc2Cc2ccccc2)cc1Cl | 5.66 | 21000 |  |  |  |  | 
32 | N#Cc1cccc(Cl)c1Oc1cc(Cl)ccc1OCCn1ccc(=O)[nH]c1=O | 6.92 | 50000 |  |  |  |  | 
33 | N#Cc1cc(C#N)cc(Oc2ccc(Cl)cc2OCCn2ccc(=O)[nH]c2=O)c1 | 7.34 | > 100000 |  |  |  |  | 
34 | O=c1ccn(CCOc2ccc(Cl)cc2Cc2ccc(Cl)cc2Cl)c(=O)[nH]1 | 5.54 | 88000 |  |  |  |  | 
35 | O=c1ccn(CCOc2ccc(Cl)cc2Cc2c(Cl)cccc2Cl)c(=O)[nH]1 | 6.51 | 49000 |  |  |  |  | 
36 | N#C/C=C/c1cccc(Oc2ccc(Cl)cc2OCCn2ccc(=O)[nH]c2=O)c1 | 8.30 | 19000 | 6.43 | 8.30 | 22000 | 5.80 | 
37 | N#Cc1cc(C#N)cc(Oc2cc(Cl)ccc2OCCn2ccc(=O)[nH]c2=O)c1 | 6.85 | 80000 | 4.68 | 6.85 | 77000 | 5.66 | 
38 | COCCOc1cccc(Oc2ccc(C#N)cc2OCCn2ccc(=O)[nH]c2=O)c1 | 6.27 | > 100000 |  |  |  |  | 
39 | N#C/C=C/c1cc(F)cc(Oc2ccc(Cl)cc2OCCn2ccc(=O)[nH]c2=O)c1 | 8.49 | 48000 | 6.82 | 8.49 | 48000 | 6.05 | 
40 | N#Cc1ccc(Cl)c(Oc2ccc(Cl)cc2OCCn2ccc(=O)[nH]c2=O)c1 | 7.00 | 60000 |  |  |  |  | 
